Test results as given in PubChem BioAssay.
Activity calls are given as the source filed them.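 The calls were made as follows, unless noted: active = viability at or below 10% of carrier control in both of two separate runs; inconclusive = viability at or below 10% in only one of the two runs; inactive = the rest.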

Assays:
[1] = SK-BR-3 cell growth inhibitors, pilot screen, 24 h, human (AID 572); settings: SK-BR-3 viability, CellTiter-Glo luminescence, at 10 µM, stronger effect = lower value;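 also: compound exposure lasted between 18 and 24 h rather than exactly 24 h; 100% = carrier-treated control wells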
[2] = HUVEC growth inhibition – cell-based, human, primary screen (AID 575;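 active = viability at or below 30% in both replicate assays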;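 also: 100% = median of untreated cell wells with 0.1% DMSO on each plate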); settings: HUVEC proliferation, CellTiter-Glo luminescence, 72 h; at 10 µM; stronger effect = lower value
Method in brief: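 System: primary human umbilical vein endothelial cells; Quantity: 1250 endothelial cells in each well; Buffer or medium: supplemented EBM, 2% fetal bovine serum; Doses: one dose, 10 µM final, 0.1% DMSO; Incubation: 72 h compound incubation; Technique: ATP-based CellTiter-Glo luminescent read; Evaluation: percent of median DMSO-control luminescence; Controls: vehicle and MePR control wells.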

[3] = growth inhibitors of H69AR lung tumor, primary screen, human, duplicate replicates (AID 580;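 active = viability at or under a set limit in both replicates, limit being median viability minus 3 SD, cut at about 48% in these data, passing the limit was not always enough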;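 also: 100% = mean luminescence of untreated wells and 0% = no signal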); settings: H69AR lung tumor cells viability, ATP luminescence, 72 h; at 10 µM; stronger effect = lower value
[4] = reversal of MRP1-mediated doxorubicin resistance, pilot screen, H69AR cells, doxorubicin co-treatment (AID 601;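 active = viability loss from added drug above about 55%, and viability with drug at most 40%, in both replicates, limit read from the data, passing the limit was not always enough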); settings: CellTiter-Glo, 72 h, at 10 µM; for differential viability (reversal): stronger effect = higher value
[5] = 384-well plate pilot, post-Golgi transport modulator project, inhibition of yeast transport mutant growth (AID 636; in the data active = inhibition above about 31%); settings: absorbance 615 nm, about 18 h, stronger effect = higher value
[6] = growth suppression of yeast trafficking mutant, preliminary HTS, modulators of trafficking downstream of Golgi apparatus project, 1536-format plate, OD 615 nm (AID 637; in the data active = inhibition above about 30%); settings: yeast transport mutant growth, absorbance 615 nm, 18 h; stronger effect = higher value
[7] = H69AR cells + 2 uM doxorubicin, measured here: viability with 2 uM doxorubicin, stronger effect = lower value
[8] = H69AR cells, compound alone cytotoxicity

Row | Compound | viability [1] | viability [2] | viability [3] | differential viability (reversal) ([4]; H69AR cells + 2 uM doxorubicin) | viability [4, 7] [%] | viability [4, 8] [%] | inhibition [5] | inhibition [6]
1 | Cc1c(NC(=O)c2nn(C)c(=O)c3ccccc23)c(=O)n(-c2ccccc2)n1C | 94% (inactive) | 108% (inactive) | 97.9% (inactive) | 8.84% (inactive) | 89.1 | 97.9 | -1.92% (inactive) | -8.06% (inactive)
2 | CN1CCN(C2=Nc3ccccc3Oc3ccc(Cl)cc32)CC1 | 80% (inactive) | 59.7% (inactive) | 73.6% (inactive) | 48.3% (inactive) | 25.3 | 73.6 | -3.38% (inactive) | -1.83% (inactive)
3 | Cc1csc(NC(=O)C2CCCO2)n1 (stereo not drawn) | 87% (inactive) | 86.9% (inactive) | 91.4% (inactive) | 9.97% (inactive) | 81.4 | 91.4 | -4.16% (inactive) | 10.3% (inactive)
4 | N#Cc1c(N2CCOCC2)nc(N2CCCCC2)c2c1CCN(C1CCCCC1)C2 | 92% (inactive) | 101% (inactive) | 89.2% (inactive) | 17.5% (inactive) | 71.6 | 89.2 | -1.22% (inactive) | -1.82% (inactive)
5 | O=C(CN1C(=O)c2ccccc2C1=O)Nc1ccc(S(=O)(=O)NCC2CCCO2)cc1 (stereo not drawn) | 89% (inactive) | 107% (inactive) | 96.4% (inactive) | -14.1% (inactive) | 110 | 96.4 | -7.4% (inactive) | -4.91% (inactive)
6 | CCOC(=O)C1(c2ccccc2)NC(c2ccc(N(C)C)cc2)C2C(=O)N(C)C(=O)C21 (stereo not drawn) | 82% (inactive) | 104% (inactive) | 94.4% (inactive) | 29.2% (inactive) | 65.2 | 94.4 | -8.11% (inactive) | -6.73% (inactive)
7 | COc1ccccc1NC(=O)NCc1ccc2c(c1)OCO2 | 87% (inactive) | 101% (inactive) | 93% (inactive) | -1.33% (inactive) | 94.4 | 93 | -4.13% (inactive) | -3.82% (inactive)
8 | O=C(NCc1ccccc1)C1CCCN(S(=O)(=O)c2cccnc2)C1 (stereo not drawn) | 92% (inactive) | 95.5% (inactive) | 99% (inactive) | 6.21% (inactive) | 92.8 | 99 | -4.66% (inactive) | -3.81% (inactive)
9 | Cc1occc1C(=O)Nc1nnc(C2CCCCC2)s1 | 109% (inactive) | 93.1% (inactive) | 93.7% (inactive) | 14.1% (inactive) | 79.6 | 93.7 | -2.74% (inactive) | 10.7% (inactive)
10 | Cc1occc1C(=O)Nc1ccc(S(=O)(=O)N2CCN(C)CC2)cc1 | 71% (inactive) | 89.2% (inactive) | 90.4% (inactive) | 5.85% (inactive) | 84.5 | 90.4 | -3.01% (inactive) | 1.82% (inactive)
11 | CCOc1ccc(NS(=O)(=O)c2ccc(OCC(=O)N3CCCC3)cc2)cc1 | 92% (inactive) | 102% (inactive) | 88.7% (inactive) | 3.44% (inactive) | 85.2 | 88.7 | 1.51% (inactive) | -4.84% (inactive)
12 | c1coc(CN(Cc2cccs2)Cc2nnnn2C2CCCCC2)c1 | 74% (inactive) | 83.2% (inactive) | 75.7% (inactive) | -4.73% (inactive) | 80.4 | 75.7 | -3.84% (inactive) | 0% (inactive)
13 | CC1(C)S[C@@H]2[C@H](NC(=O)C(C(=O)O)c3ccccc3)C(=O)N2[C@H]1C(=O)O (stereo partly drawn) | 87% (inactive) | 73.9% (inactive) | 107% (inactive) | 3.92% (inactive) | 103 | 107 | -1.43% (inactive) | -2.67% (inactive)
14 | CC(OC(=O)CNC(=O)C12CC3CC(CC(C3)C1)C2)C(=O)Nc1ccc(N2CCOCC2)cc1 (stereo not drawn) | 121% (inactive) | 101% (inactive) | 97.2% (inactive) | 2.31% (inactive) | 94.8 | 97.2 | -0.68% (inactive) | -2.55% (inactive)
15 | CCN(CC)S(=O)(=O)c1ccc(NC(=O)c2cccc3c2C(=O)N(CCOC)C3)cc1 | 119% (inactive) | 109% (inactive) | 94.4% (inactive) | 9.21% (inactive) | 85.2 | 94.4 | -9.73% (inactive) | -5.45% (inactive)
16 | CC(C)(C)C(=O)NC1CCN(C(=O)N2CCCC2)CC1 | 93% (inactive) | 102% (inactive) | 94.5% (inactive) | 11.3% (inactive) | 83.2 | 94.5 | -8.24% (inactive) | 2.91% (inactive)
17 | CC(C)OC(=O)c1cccc(C(=O)O)n1 | 110% (inactive) | 91% (inactive) | 96% (inactive) | 1.99% (inactive) | 94.1 | 96 | -1.69% (inactive) | -5.57% (inactive)
18 | O=C(Nc1ccccc1)N(CCCN1CCOCC1)Cc1cc2cc3c(cc2[nH]c1=O)OCCO3 | 96% (inactive) | 82.3% (inactive) | 67.6% (inactive) | 2.71% (inactive) | 64.9 | 67.6 | 2.13% (inactive) | 3.45% (inactive)

Row | Compound | viability [1] | viability [2] | viability [3] | differential viability (reversal) ([4]; H69AR cells + 2 uM doxorubicin) | viability [4, 7] [%] | viability [4, 8] [%] | inhibition [5] | inhibition [6]
19 | CCOc1ccccc1N1CC(O)=C(c2nc3ccccc3s2)C1=N | 97% (inactive) | 49.4% (inactive) | 14.5% (active) | -45.7% (inactive) | 60.2 | 14.5 | 1.47% (inactive) | 2.36% (inactive)
20 | CN1CCC(=C2c3ccccc3C=Cc3ccccc32)CC1 | 100% (inactive) | 52.6% (inactive) | 82.4% (inactive) | 9.07% (inactive) | 73.4 | 82.4 | -0.65% (inactive) | 1% (inactive)
21 | COc1ccc(-c2cc3ccc(OCc4nn[nH]n4)cc3oc2=O)cc1 | 104% (inactive) | 99.2% (inactive) | 102% (inactive) | 14.1% (inactive) | 87.5 | 102 | -6.58% (inactive) | 1.29% (inactive)
22 | CCC(C)n1ncn(-c2ccc(N3CCN(c4ccc(OCC5COC(Cn6cncn6)(c6ccc(Cl)cc6Cl)O5)cc4)CC3)cc2)c1=O (stereo not drawn) | 84% (inactive) | 7.76% (active) | 69.8% (inactive) | -1.92% (inactive) | 71.8 | 69.8 | 100% (active) | 96.7% (active)
23 | COC(=O)Cc1c(C)nc2nc[nH]n2c1=O | 88% (inactive) | 93% (inactive) | 105% (inactive) | 9.79% (inactive) | 95.3 | 105 | -4.73% (inactive) | -2.91% (inactive)
24 | OCCNC1=NCCN1 | 54% (inactive) | 99.5% (inactive) | 96.8% (inactive) | 6.17% (inactive) | 90.7 | 96.8 | -7.4% (inactive) | -0.55% (inactive)
25 | CCOc1ccccc1C(=O)Nn1c(C2CCC2)nc2ccccc2c1=O | 91% (inactive) | 91.1% (inactive) | 93.7% (inactive) | -18% (inactive) | 112 | 93.7 | -4.11% (inactive) | 2.55% (inactive)
26 | CC(=O)/C(C[N+]1(C)CCCCC1)=N\O | 107% (inactive) | 103% (inactive) | 105% (inactive) | 18.9% (inactive) | 85.6 | 105 | -6.13% (inactive) | 0.55% (inactive)
27 | CCOCCn1c(CN2CCC(Cc3ccccc3)CC2)nc2c1c(=O)n(C)c(=O)n2C | 61% (inactive) | 89.7% (inactive) | 87.7% (inactive) | 29.8% (inactive) | 58 | 87.7 | -8.22% (inactive) | 3.55% (inactive)
28 | CC(C)OC(=O)C1C2C=CC3(CN(Cc4cccs4)C(=O)C13)O2 (stereo not drawn) | 89% (inactive) | 96.7% (inactive) | 90.1% (inactive) | -3.73% (inactive) | 93.8 | 90.1 | -6.44% (inactive) | 2.42% (inactive)
29 | CCOC(=O)C1=C(C)NC(C)=C(C(=O)OC)C1c1cccc([N+](=O)[O-])c1 (stereo not drawn) | 68% (inactive) | 58% (inactive) | 83% (inactive) | -14.7% (inactive) | 97.7 | 83 | 5.58% (inactive) | -1.17% (inactive)
30 | COC(=O)CSc1nnc(CSc2nc(C)cc(C)n2)n1Cc1ccco1 | 81% (inactive) | 104% (inactive) | 99.8% (inactive) | 24.3% (inactive) | 75.5 | 99.8 | -4.53% (inactive) | -7.27% (inactive)
31 | COCCn1nnnc1CN1CCC(Cc2ccccc2)CC1 | 134% (inactive) | 102% (inactive) | 95.3% (inactive) | 5.17% (inactive) | 90.1 | 95.3 | -3.84% (inactive) | 4.68% (inactive)
32 | CN(C)CCC=C1c2ccccc2CCc2ccccc21 | 95% (inactive) | 60.6% (inactive) | 82.3% (inactive) | 8.06% (inactive) | 74.3 | 82.3 | -3.12% (inactive) | -1.67% (inactive)
33 | N#Cc1ccc(CSc2nnc(-c3cccs3)n2-c2ccccc2)cc1 | 78% (inactive) | 78% (inactive) | 78% (inactive) | 34.1% (inactive) | 44 | 78 | -0.82% (inactive) | -7.1% (inactive)
34 | Cc1[nH]nc2c1C(CCc1ccccc1)C(C#N)=C(N)O2 (stereo not drawn) | 104% (inactive) | 94.2% (inactive) | 90.2% (inactive) | -2.73% (inactive) | 92.9 | 90.2 | 4.11% (inactive) | 15.8% (inactive)
35 | C[C@@H]1CCC[C@H](C)N1NC(=O)c1ccc(Cl)c(S(N)(=O)=O)c1 | 100% (inactive) | 88.5% (inactive) | 99.7% (inactive) | 7.9% (inactive) | 91.8 | 99.7 | 0.39% (inactive) | -6.5% (inactive)
36 | CC(=O)SCCC(=O)Nc1ccccc1 | 88% (inactive) | 87.2% (inactive) | 92.5% (inactive) | 5.22% (inactive) | 87.3 | 92.5 | -7.12% (inactive) | 0.81% (inactive)
